# Source: PubChem BioAssay AID504383 (The Scripps Research Institute Molecular Screening Center, 2011)
# Screen size: about 2,500 compounds; about 1,200 (48%) were called active. The set was probably picked from earlier hits. The list shows a part of the results. Unmarked numbers belong to inactive results.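 The calls were made as follows: active = mean activation above the low control average plus 3 SD, as set in the primary screen (cut at about 12% in these data); inactive = the rest.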
# Molecular target: Troponin I, cardiac muscle (Homo sapiens) + Troponin T, cardiac muscle (Homo sapiens) + Troponin C, slow skeletal and cardiac muscles (Homo sapiens) (UniProt P19429+P45379+P63316)
# Assay: calcium sensitizers of cardiac thin filaments – biochemical, IANBD-TnC fluorescence, triplicate, confirmation (AID 504383);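 also: 0% = DMSO at 0.472 mM calcium and 100% = DMSO at 2.9 mM calcium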
# Details: IANBD-labeled cardiac RTF, Ca2+ sensitivity fluorescence; at 7.2 µM; hits give high values; scaled from EC20 to saturating calcium; tested at EC20 calcium, 0.472 mM
# Outline: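 Material: labelled regulated thin filaments; Reagent: 0.472 mM calcium; Incubation: 15 min compound incubation with filaments at 25 °C; Detection: filament fluorescence intensity; Evaluation: fluorescence increase normalised to calcium controls; Benchmarks: low control EC20 calcium, high control EC100 calcium.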
row,Structure (SMILES),activation
1,CCCn1c(=N)n(CC(O)c2ccco2)c2ccccc21 (centres undefined),2.41%
2,C=C1CCN(C(CC(C)C)C(=O)OC)S(=O)(=O)c2ccccc21 (centres undefined),4.69%
3,COc1ccc(OC)c(NC(=O)NCCc2cccc(Cl)c2)c1,5.54%
4,Cc1nc2c(C#N)cnn2c2c1CCN(Cc1ccccc1)N2C,389% (active)
5,Oc1[nH]c2ccccc2c1N=Nc1ccc(F)cc1,109% (active)
6,CCNC(=O)NNC(=O)C1CC(c2cccs2)=NO1 (centres undefined),4.43%
7,COC(=O)CN1C(=S)N(c2ccc(OC)cc2)C(=O)/C1=C/c1ccc(N2CCOCC2)cc1,11.4%
8,COc1ccc2c(c1)c(/C=C/c1cc[n+](C)cc1)cn2C,4.1%
9,O=C1c2cccc3c(N4CCCCC4)ccc(c23)C(=O)N1c1cccc(O)c1,33.3% (active)
10,O=C1NC(=S)/C(=C\c2ccc(-c3ccccc3Cl)o2)S1,14.2% (active)
11,O=C(NCc1ccco1)/C(=C\c1ccco1)NC(=O)c1ccc(Br)o1,72.9% (active)
12,CCC(C)n1ncn(-c2ccc(N3CCN(c4ccc(OCC5COC(Cn6cncn6)(c6ccc(Cl)cc6Cl)O5)cc4)CC3)cc2)c1=O (centres undefined),390% (active)
13,CC1CCCCN1C(=O)Cn1nnc(-c2cccnc2)n1 (centres undefined),5.92%
14,C(=N\c1nc2ccccc2n1CCN1CCOCC1)/c1cccs1,2.67%
15,Cn1c(=O)cc(SCC(=O)NCC2COc3ccccc3O2)c2ccccc21 (centres undefined),7.4%
16,CCc1ccc(/C=C2/C(=O)N(C)C(=S)N2CC(=O)OC)s1,11.7% (active)
17,Oc1ccc(-c2c(C3=CCCCC3)sc3ccccc23)cc1,125% (active)
18,Cc1[nH]nc2c1C(c1cc(Br)cs1)C(C#N)=C(N)O2 (centres undefined),1.18%
19,CN(C)c1ccc(/C=C2\N=C(C(C)(C)C)OC2=O)cc1,7.46%
20,CCN1C(=O)/C(=C\C=C2/C=CC=CN2CC)SC1=S,431% (active)
21,Cc1ccc2c(C(=O)CN3CCC(C(N)=O)CC3)c(C)[nH]c2c1,16.3% (active)
22,Nc1ccc2cc3[nH]c4cc(N)ccc4c3nc2c1,13.7% (active)
23,CN1C=CC2=C(C#N)C(N)C(C#N)(C#N)[C@H](c3ccccc3)[C@H]2C1 (some centres undefined),6.1%
24,CC(=O)Nc1ccc2cc3ccc(NC(C)=O)cc3nc2c1,43% (active)
25,COc1ccc(/C=C2\Oc3cc(OCC(=O)N4CCC(C(=O)O)CC4)ccc3C2=O)c(OC)c1,249% (active)

row,Structure (SMILES),activation
1,CCNC(=S)NNC(=O)CCn1cc(C)cn1,6.76%
2,O=C(C1=NN(c2ccccc2)C2C(=O)N(c3ccccc3Cl)C(=O)C12)c1ccccc1 (centres undefined),13.6% (active)
3,N#CC1(NC(=O)CN2CCN(S(=O)(=O)c3ccccc3F)CC2)CCCC1,2.39%
4,c1ccc(-n2ncc(-c3nn[nH]n3)n2)cc1,163% (active)
5,CN1CCc2c(sc(/N=C/c3ccco3)c2C(N)=O)C1,10.3%
6,O=C(C1=C[C@@H](c2ccc(Br)cc2)C[C@@H](OCc2ccc(CO)cc2)O1)N1CCN(Cc2ccc3c(c2)OCO3)CC1,4.22%
7,COc1ccc2nc3ccccc3nc2c1NC(=O)c1ccc(Br)cc1,139% (active)
8,Cc1ccc(C)c(N2CCN(C(=O)CN3C(=S)NC(C)(C)CC3C)CC2)c1 (centres undefined),42.4% (active)
9,COc1ccc(N=Cc2c(O)c3ccccc3n2C(C)=O)cc1,13.7% (active)
10,CCN(CC)c1ccc(/C=C(/C#N)C(=O)NC(C)C)o1,9.75%
11,C#CCOCCOCCOCCNc1nc(N2CCN(C(=O)CCCCCCCCCCNC(=O)[C@@H](CCSC)n3cc(CCO)nn3)CC2)nc(N2CCN(C(=O)CCCCCCCCCCNC(=O)[C@H](CCSC)n3cc(CCO)nn3)CC2)n1,3.03%
12,CCS(=O)(=O)N1Cc2ccccc2CC1C(=O)Nc1ccc(OC)cc1OC (centres undefined),6.84%
13,Cc1cc2c(cc1S(=O)(=O)CCC(=O)NCCc1ccccc1)OCC(=O)N2,32.7% (active)
14,O=C(O)c1ccccc1C1=Nc2ccc(O)cc2Oc2cc(O)ccc21,5.85%
15,CN(C)/C=C/C(=O)c1ccc(Br)s1,10.5%
16,COC(=O)c1ccc(-c2ccc(F)cc2)nc1C,-3.68%
17,O=c1[nH]ncc2c3ccccc3n(Cc3cccc(Cl)c3)c12,-2.41%
18,Cc1c(O)ccc(/C(Cc2ccc3ccccc3n2)=N\N)c1O,9.3%
19,CC[n+]1ccc(/C=C/c2c[nH]c3ccccc23)cc1,167% (active)
20,C=CCn1c(C)cc(-c2csc(N)n2)c1C,9.08%
21,CCOC(=O)c1cccc(NC(=O)CSc2nc(N)cc(N)n2)c1,2.77%
22,Cc1ccc(Cn2cc(CCC(=O)O)c3ccccc32)cc1,16.7% (active)
23,Cc1ccc(Cl)c2c(N=Nc3ccccc3)c(O)[nH]c12,14.7% (active)
24,CCOC(=O)C1=C(C)N=c2s/c(=C/c3ccc(OCC(=O)O)c(OC)c3)c(=O)n2C1c1ccc(Cl)cc1 (centres undefined),16.8% (active)
25,Nc1ccc2c3c(cccc13)C(=O)N(c1ccccc1)C2=O,10.9%

row,Structure (SMILES),activation
1,Fc1ccc(C2=CC(c3ccc(Br)o3)n3ncnc3N2)cc1 (centres undefined),5.63%
2,Oc1[nH]c2ccccc2c1N=Nc1ccccc1F,2.72%
3,c1ccc(Cn2c(-c3ccccc3)nc3nc4ccccc4nc32)cc1,32.2% (active)
4,CN1c2ccc(C=O)c3c(C=O)ccc(c23)N(C)C1(C)C,1.58%
5,C=CCN1C(=O)C(Cc2cccc(Cl)c2)S/C1=N/N=C/c1ccco1 (centres undefined),6.48%
6,c1ccc(CCCN2CCN(c3ccccc3)CC2)cc1,7.15%
7,CN1CCCN(Cc2cccc3ccccc23)CC1,9.8%
8,O=C(c1ccc(Nc2cccc(C(F)(F)F)c2)nc1)N1CCCC1,168% (active)
9,O=C(OCCN1C(=O)c2cccc3c(N4CCOCC4)ccc(c23)C1=O)c1ccc(Cl)cc1,25.9% (active)
10,CC1=C(C)CC(C(=O)NNC(=O)c2cccc(Cl)c2)C(C(=O)O)C1 (centres undefined),10.7%
11,COc1ccc(-n2c(O)c(/C=N/NS(=O)(=O)c3cccc([N+](=O)[O-])c3)c3ccccc3c2=O)cc1OC,9.84%
12,CCOC(=O)N1CCC(NC(=O)c2cnn3c2NC(c2ccco2)CC3C(F)(F)F)CC1 (centres undefined),18% (active)
13,Cc1nc2oc(C(=O)c3ccccc3)c(N)c2c2c1COC(C)(C)C2,744% (active)
14,CC[C@@]1(O)C(=O)OCc2c1cc1n(c2=O)Cc2cc3c(CN(C)C)c(O)ccc3nc2-1,22.4% (active)
15,CCN(CC)S(=O)(=O)c1ccc2[nH]c(=O)[nH]c2c1,15.6% (active)
16,N#Cc1c(-c2ccccc2F)cc(C2CC2)nc1SCC(=O)c1cccs1,14.3% (active)
17,Cc1cc(/C=C2\SC(=S)N(Cc3ccco3)C2=O)c(C)n1-c1ccccc1,17.4% (active)
18,CN(C)c1ccc(/C=C2\SC(N3CCCCC3)=NC2=O)cc1,1160% (active)
19,COc1ccc(OCCNC(=O)c2ccc(C)cc2)cc1,28.4% (active)
20,Cc1cccc(NC(=O)CSc2nnc(CSc3nc(C)cc(C)n3)n2Cc2ccco2)c1,8.24%
21,CC(C)C(=O)c1cc2c(cc1NC(=O)c1ccccc1)OCCO2,3.91%
22,N#C/C(=C/c1ccc(N2CCCCC2)o1)C(=O)Nc1ccc(Cl)cc1,111% (active)
23,COc1ccc(Cl)cc1NC(=O)CN(C)C(=O)COc1ccccc1F,4.03%
24,CCOC(=O)Cn1c(=NC(=O)c2cc(-c3cccs3)nc3ccccc23)sc2cc(S(N)(=O)=O)ccc21,1.79%
25,Cc1cc(C)n(-c2nc3ccccc3nc2Nc2ccc3[nH]c(=O)[nH]c3c2)n1,15.9% (active)

row,Structure (SMILES),activation
1,O=C(Cn1c(=O)oc2cc(S(=O)(=O)N3CCCC3)ccc21)N1CCc2ccccc2C1,10.4%
2,CCC(=O)N(C)CCc1cc2c(c(OC)c1/C=N/NC(=O)c1ccc(Br)cc1)OCO2,8.22%
3,COC(=O)c1c(NC(=O)c2ccnn2C)sc(C)c1C,5.98%
4,Cc1ccc2c(c1)[C@H]1[C@H](CO2)[C@H](c2ccccc2)[C@]2(C)C(=O)N(Cc3ccc(F)cc3)CC(=O)N12,4.21%
5,Cc1ccc2nc(/C(C#N)=C/c3ccc(-c4ccccc4C(=O)O)o3)[nH]c2c1,12.9% (active)
6,Cc1ccccc1N=Cc1cc2c(cc1O)OC(N)=C(C#N)C2c1ccccc1 (centres undefined),15.4% (active)
7,Cc1cc(C)c(C#N)c(Sc2nnnn2-c2ccccc2)n1,27.6% (active)
8,Cc1cc(=O)n2nc(N3CCCC3C(=O)Nc3ccc(C(C)C)cc3)sc2n1 (centres undefined),426% (active)
9,O=C1c2ccccc2C(=O)N1c1ccc(Cc2ccncc2)cc1,18.1% (active)
10,Cc1ccc(C)c(NC(=O)COC(=O)Cc2ccsc2)c1,12.3% (active)
11,CCOC(=O)c1c(C(C)(C)C)oc2ccc(OCC#N)cc12,8.86%
12,CCCNC(=O)C12CCC(C)(C(=O)C1Br)C2(C)C (centres undefined),12.4% (active)
13,COc1ccc(NC(=O)C(c2ccc(C)cc2)N(C)C(=O)Cc2cccs2)cc1 (centres undefined),6.31%
14,COc1ccc(-c2ccc(C3C(C#N)=C(N)Oc4n[nH]c(C)c43)o2)cc1 (centres undefined),53.6% (active)
15,COc1ccccc1-c1nnc(SCc2nc3ccccc3s2)n1C,29.9% (active)
16,COc1ccc(C(=O)c2sc3nc(-c4ccccc4)ccc3c2N)cc1,85.5% (active)
17,COc1cc(/C=C/C(=O)c2ccc3c(c2)OCO3)cc(Cl)c1O,15.6% (active)
18,COc1ccccc1Nc1ncc(C(=O)N2CCC(C(N)=O)CC2)c2ccccc12,10.5%
19,COc1ccc(-c2c(C#N)c(N)nc3sc(C(=O)c4ccccc4)c(N)c23)cc1,-1.46%
20,Cc1ncn(C23CC4CC(CC(C4)C2)C3)n1,4.82%
21,NC(=O)c1c[nH]c2ccccc12,717% (active)
22,O=c1[nH][nH]c(C(F)(F)F)c1C=NCc1ccccc1Cl,33.6% (active)
23,CN1c2ccccc2C(O)=C(C(=S)Nc2ccc(F)c(Cl)c2)S1(=O)=O,54.4% (active)
24,CCOc1ccc(NC(=O)C2CC(=O)N=C(N)S2)cc1 (centres undefined),4.04%
